# In PMC7564327 (Acta Pharmaceutica Sinica. B, 2020):
# What was measured:
# [1] = target: T1, hOAT1 (Homo sapiens, UniProt Q4U2R8); assay: Cellular uptake in MDCK-hOAT1 vs Mock cells; format: in vitro ADME; conditions: 100 μmol/L, substrate if >2-fold of wild type
# T1 sequence (Q4U2R8 1-563): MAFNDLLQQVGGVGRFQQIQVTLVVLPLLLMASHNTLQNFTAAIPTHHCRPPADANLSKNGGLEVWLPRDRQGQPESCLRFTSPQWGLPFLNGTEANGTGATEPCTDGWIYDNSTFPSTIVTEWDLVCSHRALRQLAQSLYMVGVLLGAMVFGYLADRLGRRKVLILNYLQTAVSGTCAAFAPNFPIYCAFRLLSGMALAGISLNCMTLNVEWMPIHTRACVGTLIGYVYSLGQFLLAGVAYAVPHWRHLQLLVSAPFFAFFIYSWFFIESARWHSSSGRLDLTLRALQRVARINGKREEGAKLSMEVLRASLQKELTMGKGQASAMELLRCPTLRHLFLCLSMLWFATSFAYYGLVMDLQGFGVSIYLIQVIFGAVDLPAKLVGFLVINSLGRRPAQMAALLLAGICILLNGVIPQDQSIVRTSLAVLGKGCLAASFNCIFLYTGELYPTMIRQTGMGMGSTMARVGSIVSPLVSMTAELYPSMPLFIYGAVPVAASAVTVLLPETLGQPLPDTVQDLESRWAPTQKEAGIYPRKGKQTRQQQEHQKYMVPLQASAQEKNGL
# In short: (§1)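 Transfected cells and matching Mock cells were seeded at 2 × 10⁵ cells/mL and grown 2 days. After a DPBS (pH 7.4) wash and 10 min preincubation at 37 °C, cells took up 100 μmol/L test compound for 2–5 min at 37 °C. Uptake was stopped with three ice-cold DPBS washes, followed by methanol extraction and HPLC–MS. Values were normalised to BCA protein and compared with Mock.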
# [2] = target: T2, hOATP1B3 (Homo sapiens, UniProt Q9NPD5); assay: Cellular uptake and kinetics in HEK293-hOATP1B3 vs Mock cells; format: in vitro ADME; conditions: 100 μmol/L, substrate if >2-fold of wild type
# T2 sequence (Q9NPD5 1-702): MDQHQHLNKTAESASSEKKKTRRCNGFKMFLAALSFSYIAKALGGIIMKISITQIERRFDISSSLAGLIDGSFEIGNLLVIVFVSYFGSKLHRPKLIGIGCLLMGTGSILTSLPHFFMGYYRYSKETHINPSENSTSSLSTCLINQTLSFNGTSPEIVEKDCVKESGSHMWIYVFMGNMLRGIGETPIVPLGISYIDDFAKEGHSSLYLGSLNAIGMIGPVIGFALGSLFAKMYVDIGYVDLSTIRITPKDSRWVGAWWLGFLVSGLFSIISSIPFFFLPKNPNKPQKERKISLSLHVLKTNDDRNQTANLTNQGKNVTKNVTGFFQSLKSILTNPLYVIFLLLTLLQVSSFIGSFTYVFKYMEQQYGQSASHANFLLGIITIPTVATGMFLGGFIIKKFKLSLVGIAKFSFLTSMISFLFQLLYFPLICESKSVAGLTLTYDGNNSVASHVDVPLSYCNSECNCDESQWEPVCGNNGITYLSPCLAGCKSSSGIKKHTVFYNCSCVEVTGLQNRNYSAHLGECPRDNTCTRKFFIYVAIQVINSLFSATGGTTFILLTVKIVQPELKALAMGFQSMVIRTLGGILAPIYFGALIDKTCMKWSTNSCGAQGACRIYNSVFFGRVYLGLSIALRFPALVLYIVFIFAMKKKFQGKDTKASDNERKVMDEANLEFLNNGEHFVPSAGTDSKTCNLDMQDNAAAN
# In short: as §1
# [3] = target: T1, hOAT1; assay: Inhibition of 14C-PAH uptake in MDCK-hOAT1 cells; format: in vitro ADME; conditions: for inhibition of the activity of hOAT1: 100 μmol/L IPT, ISP, 100 μg/mL AD extract, substrate 14C-PAH
# In short: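 Test compounds were made as DMSO stocks (20 mmol/L, or 10 mg/mL for extract) and diluted in PBS to a final DMSO below 0.5%. Cells were exposed at 37 °C to probe plus or minus test compound. The probe was 5 μmol/L ¹⁴C-PAH for 5 min (hOAT1) or 50 nmol/L ³H-estrone sulfate for 2 min (hOAT3, hOATP2B1). Screens used 100 μmol/L (extract 100 mg/L); IC50 came from varied concentrations. Cells were then given three cold DPBS washes, lysed in 0.1 mol/L NaOH and read by scintillation counting. Data are mean ± SD, n = 3.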
# [4] = target: T3, hOATP1B1 (Homo sapiens, UniProt Q9Y6L6); assay: Inhibition of 3H-ES uptake in HEK293-hOATP1B1 cells; format: in vitro ADME; conditions: 100 μmol/L IPT, ISP; 100 μg/mL AD extract; substrate 3H-ES
# T3 sequence (Q9Y6L6 1-691): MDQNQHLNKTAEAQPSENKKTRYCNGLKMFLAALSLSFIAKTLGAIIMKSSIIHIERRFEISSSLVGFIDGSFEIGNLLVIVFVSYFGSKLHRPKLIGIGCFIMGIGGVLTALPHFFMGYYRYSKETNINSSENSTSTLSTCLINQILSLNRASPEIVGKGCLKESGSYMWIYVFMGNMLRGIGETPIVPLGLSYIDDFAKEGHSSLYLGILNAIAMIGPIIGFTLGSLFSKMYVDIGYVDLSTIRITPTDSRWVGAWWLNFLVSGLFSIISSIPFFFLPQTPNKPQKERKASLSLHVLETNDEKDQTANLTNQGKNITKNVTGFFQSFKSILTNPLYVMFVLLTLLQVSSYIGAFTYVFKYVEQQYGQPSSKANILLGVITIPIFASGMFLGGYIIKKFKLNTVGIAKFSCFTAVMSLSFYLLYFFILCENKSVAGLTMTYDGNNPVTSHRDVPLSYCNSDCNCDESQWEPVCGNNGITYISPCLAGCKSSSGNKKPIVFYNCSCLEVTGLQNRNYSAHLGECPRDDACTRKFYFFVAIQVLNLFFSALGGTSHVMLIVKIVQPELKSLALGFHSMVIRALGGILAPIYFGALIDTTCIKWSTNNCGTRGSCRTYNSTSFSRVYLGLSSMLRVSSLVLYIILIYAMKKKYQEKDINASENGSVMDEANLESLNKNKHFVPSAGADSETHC
# In short: (§2)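 HEK293 cells stably overexpressing the human transporter, grown in DMEM with 10% FBS and penicillin/streptomycin at 5% CO₂, then seeded in 24-well plates and used at confluence. Cells incubated at 37 °C for 2 min with 50 nmol/L ³H-estrone sulfate, with or without test compound or extract; final DMSO below 0.5%. Stopped by three cold DPBS washes, lysed in 0.1 mol/L NaOH, and counted by liquid scintillation (DPM).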
# [5] = target: T2, hOATP1B3; assay: Inhibition of 3H-ES uptake in HEK293-hOATP1B3 cells; format: in vitro ADME; conditions: 100 μmol/L IPT, ISP; 100 μg/mL AD extract; substrate 3H-ES
# In short: as §2
# [6] = tested on: mOatp1b2; assay: qRT-PCR of mOatp1b2 mRNA in liver of treated mice; format: in vivo; conditions: mice given 20 mg/kg TDE with 20 mg/kg IPT, ISP or 200 mg/kg AD extract, 4 h
smiles,measurement,setting,value
"CC(C)=CCOc1c2occc2cc2ccc(=O)oc12 [IPT, imperatorin]","accumulation in MDCK-hOAT1, fold higher than in MDCK-Mock",[1],~4.92 fold
same,accumulation in HEK293-hOATP1B3 vs HEK293 wild type,[2],no significant differences
same,IC50,[3],31.7 µM
same,inhibition of the activity of hOAT1,[3],significantly inhibited
same,inhibition to hOATP1B1,[4],weak or no inhibition
same,inhibition to hOATP1B3,[5],weak or no inhibition
same,"mRNA level of mOatp1b2 decreased to, compared to TDE alone",[6],61%
"CC(C)=CCOc1c2ccoc2cc2oc(=O)ccc12 [ISP, isoimperatorin]","accumulation in MDCK-hOAT1, fold higher than in MDCK-Mock",[1],~3.40 fold
same,accumulation in HEK293-hOATP1B3 vs HEK293 wild type,[2],no significant differences
same,IC50,[3],26.8 µM
same,inhibition of the activity of hOAT1,[3],significantly inhibited
same,inhibition to hOATP1B1,[4],weak or no inhibition
same,inhibition to hOATP1B3,[5],weak or no inhibition
same,"mRNA level of mOatp1b2 decreased to, compared to TDE alone",[6],50%
